{"source": "ChEMBL document CHEMBL3808334", "about": "“Synthesis and in vitro evaluation of novel triazine analogues as anticancer agents and their interaction studies with bovine serum albumin” (Eur J Med Chem, 2016)", "key": {"NCI-H23 [1]": {"test_system": "NCI-H23", "assay": "Growth inhibition of human NCI-H23 cells assessed as cell growth at 10^-7 M incubated for 48 hrs by sulforhodamine B assay", "assay_type": "functional", "details": "NCI-H23, 48 h, read-out: Activity"}, "HT-29": {"test_system": "HT-29", "assay": "Growth inhibition of human HT-29 cells assessed as cell growth at 10^-4 M incubated for 48 hrs by sulforhodamine B assay", "assay_type": "functional", "details": "HT-29, 48 h, read-out: Activity"}, "[2]": {"assay": "Growth inhibition of human LOXIMVI cells assessed as cell growth at 10^-5 M incubated for 48 hrs by sulforhodamine B assay", "assay_type": "functional", "details": "LOX IMVI, read-out: Activity"}, "[3]": {"assay": "Growth inhibition of human SKOV3 cells assessed as cell growth at 10 uM incubated for 48 hrs by sulforhodamine B assay", "assay_type": "functional", "details": "SK-OV-3, 48 h, read-out: Activity"}, "[4]": {"assay": "Growth inhibition of human HOP62 cells assessed as cell growth at 10^-7 M incubated for 48 hrs by sulforhodamine B assay", "assay_type": "functional", "details": "HOP-62, 48 h, read-out: Activity"}, "NCI-H23 [5]": {"test_system": "NCI-H23", "assay": "Growth inhibition of human NCI-H23 cells assessed as cell growth at 10^-5 M incubated for 48 hrs by sulforhodamine B assay", "assay_type": "functional", "details": "NCI-H23, 48 h, read-out: Activity"}, "[6]": {"assay": "Growth inhibition of human Hs 578T cells assessed as cell growth at 10^-8 M incubated for 48 hrs by sulforhodamine B assay", "assay_type": "functional", "details": "read-out: Activity"}, "[7]": {"assay": "Growth inhibition of human OVCAR8 cells assessed as cell growth at 10 uM incubated for 48 hrs by sulforhodamine B assay", "assay_type": "functional", "details": "OVCAR-8, 48 h, read-out: Activity"}, "Albumin": {"target": "Albumin (Bos taurus, UniProt P02769)", "sequence (P02769 whole entry)": "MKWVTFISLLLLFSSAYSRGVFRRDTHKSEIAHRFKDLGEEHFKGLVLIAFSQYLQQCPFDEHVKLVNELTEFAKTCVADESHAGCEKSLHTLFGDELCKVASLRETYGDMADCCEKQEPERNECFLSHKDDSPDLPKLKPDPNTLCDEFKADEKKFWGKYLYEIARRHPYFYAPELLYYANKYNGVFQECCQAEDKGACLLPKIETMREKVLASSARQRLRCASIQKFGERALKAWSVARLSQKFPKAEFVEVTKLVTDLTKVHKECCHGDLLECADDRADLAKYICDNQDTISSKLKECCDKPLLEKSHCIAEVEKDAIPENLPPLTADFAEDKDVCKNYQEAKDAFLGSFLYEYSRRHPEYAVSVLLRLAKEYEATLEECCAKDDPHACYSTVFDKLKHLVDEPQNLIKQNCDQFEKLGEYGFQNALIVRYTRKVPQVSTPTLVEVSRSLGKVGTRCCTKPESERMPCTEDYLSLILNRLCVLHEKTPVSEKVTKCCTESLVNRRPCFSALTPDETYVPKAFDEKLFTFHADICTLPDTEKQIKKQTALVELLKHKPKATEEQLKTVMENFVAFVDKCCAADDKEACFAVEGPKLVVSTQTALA", "assay": "Binding affinity to bovine serum albumin assessed as hyperchromicity in absorption spectra up to 20 uM after 5 mins by UV-visible spectroscopic analysis relative to control", "assay_type": "ADME", "details": "cattle, isolated protein", "in_short": "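UV-visible absorption titration of 10 µM BSA in 0.1 M phosphate buffer pH 7.4 with increasing compound, 0–20 µM. Compounds diluted from DMSO stocks into buffer. Spectra recorded 200–800 nm in a 1 cm quartz cell at 300 K after 5 min equilibration. The BSA band is at 279 nm; changes are compared with BSA alone.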"}, "[8]": {"assay": "Growth inhibition of human RXF393 cells assessed as cell growth at 10^-7 M incubated for 48 hrs by sulforhodamine B assay", "assay_type": "functional", "details": "RXF 393, 48 h, read-out: Activity"}, "[9]": {"assay": "Growth inhibition of human HOP92 cells assessed as cell growth at 10^-4 M incubated for 48 hrs by sulforhodamine B assay", "assay_type": "functional", "details": "HOP-92, 48 h, read-out: Activity"}, "[10]": {"assay": "Growth inhibition of human COLO205 cells incubated for 48 hrs by sulforhodamine B assay", "assay_type": "functional", "details": "COLO 205, 48 h", "in_short": "(§1)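 Cells seeded at 5,000–40,000/well according to doubling time and preincubated 24 h at 37 °C, 5% CO2. Time-zero plates were TCA-fixed. DMSO concentrate was diluted in medium with 50 µg/ml gentamicin to give five concentrations (10-fold or ½ log steps), then exposed 48 h. Cells were TCA-fixed, stained with 0.4% SRB and read at 515 nm. Percent growth was taken against time-zero and control; GI50, TGI and LC50 derived.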"}, "[11]": {"assay": "Growth inhibition of human SF268 cells assessed as cell growth at 10^-8 M incubated for 48 hrs by sulforhodamine B assay", "assay_type": "functional", "details": "SF-268, 48 h, read-out: Activity"}, "[12]": {"assay": "Growth inhibition of human OVCAR4 cells assessed as cell growth at 10^-8 M incubated for 48 hrs by sulforhodamine B assay", "assay_type": "functional", "details": "OVCAR-4, 48 h, read-out: Activity"}, "[13]": {"assay": "Growth inhibition of human HOP62 cells incubated for 48 hrs by sulforhodamine B assay", "assay_type": "functional", "details": "HOP-62, 48 h", "in_short": "as §1"}, "[14]": {"assay": "Growth inhibition of human SF539 cells assessed as cell growth at 10^-5 M incubated for 48 hrs by sulforhodamine B assay", "assay_type": "functional", "details": "SF-539, 48 h, read-out: Activity"}, "[15]": {"assay": "Growth inhibition of human HOP62 cells assessed as cell growth at 10^-6 M incubated for 48 hrs by sulforhodamine B assay", "assay_type": "functional", "details": "HOP-62, 48 h, read-out: Activity"}, "[16]": {"assay": "Growth inhibition of human TK10 cells assessed as cell growth at 10^-8 M incubated for 48 hrs by sulforhodamine B assay", "assay_type": "functional", "details": "TK-10, 48 h, read-out: Activity"}, "SK-MEL-2": {"test_system": "SK-MEL-2", "assay": "Growth inhibition of human SK-MEL-2 cells assessed as cell growth at 10^-5 M incubated for 48 hrs by sulforhodamine B assay", "assay_type": "functional", "details": "SK-MEL-2, 48 h, read-out: Activity"}, "[17]": {"assay": "Growth inhibition of human UO31 cells incubated for 48 hrs by sulforhodamine B assay", "assay_type": "functional", "details": "UO-31, 48 h", "in_short": "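Cells were plated at 5,000–40,000 per well according to doubling time and preincubated 24 h at 37 °C in 5% CO2; time-zero plates were then TCA-fixed. Five concentrations (10-fold or ½-log dilutions, DMSO stock) were incubated 48 h. Cells were TCA-fixed, stained with 0.4% SRB and read at 515 nm. GI50 was taken where [(Ti−Tz)/(C−Tz)]×100 = 50.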"}, "SN12C": {"test_system": "SN12C", "assay": "Growth inhibition of human SN12C cells assessed as cell growth at 10^-8 M incubated for 48 hrs by sulforhodamine B assay", "assay_type": "functional", "details": "read-out: Activity"}, "NCI-H226": {"test_system": "NCI-H226", "assay": "Growth inhibition of human NCI-H226 cells assessed as cell growth at 10 uM incubated for 48 hrs by sulforhodamine B assay", "assay_type": "functional", "details": "NCI-H226, 48 h, read-out: Activity"}, "ACHN": {"test_system": "ACHN", "assay": "Growth inhibition of human ACHN cells assessed as cell growth at 10^-6 M incubated for 48 hrs by sulforhodamine B assay", "assay_type": "functional", "details": "read-out: Activity", "in_short": "(§2)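 Five-dose assay: five concentrations from 10-fold or ½-log serial dilutions. Cells are plated at 5,000–40,000 per well according to doubling time, grown 24 h, then exposed 48 h at 37 °C, 5% CO₂. Fixed with cold 50% TCA (final addition) for 60 min at 4 °C and stained with 0.4% SRB in 1% acetic acid. Bound dye is solubilized in 10 mM Tris base and read at 515 nm. GI₅₀ is where [(Ti−Tz)/(C−Tz)]×100 = 50, with a time-zero plate as Tz.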"}, "T47D": {"test_system": "T47D", "assay": "Growth inhibition of human T47D cells assessed as cell growth at 10^-8 M incubated for 48 hrs by sulforhodamine B assay", "assay_type": "functional", "details": "read-out: Activity"}, "NCI-H522": {"test_system": "NCI-H522", "assay": "Growth inhibition of human NCI-H522 cells assessed as cell growth at 10^-6 M incubated for 48 hrs by sulforhodamine B assay", "assay_type": "functional", "details": "NCI-H522, 48 h, read-out: Activity"}, "786-0": {"test_system": "786-0", "assay": "Growth inhibition of human 786-0 cells assessed as cell growth at 10^-4 M incubated for 48 hrs by sulforhodamine B assay", "assay_type": "functional", "details": "786-0, 48 h, read-out: Activity", "in_short": "as §2"}}, "data": [{"smiles": "c1ccc(-c2nc(Nc3ccc(-c4nc5ccccc5[nH]4)cc3)nc(N3CCOCC3)n2)cc1", "values": [{"measurement": "growth at 0.1 µM", "setting": "NCI-H23 [1]", "result": 95, "unit": "%"}, {"measurement": "growth at 100 µM", "setting": "HT-29", "result": -76, "unit": "%"}, {"measurement": "growth at 10 µM", "setting": "[2]", "result": -61, "unit": "%"}, {"measurement": "growth at 10 µM", "setting": "[3]", "result": -30.3, "unit": "%"}, {"measurement": "growth at 0.1 µM", "setting": "[4]", "result": 93, "unit": "%"}, {"measurement": "growth at 10 µM", "setting": "NCI-H23 [5]", "result": -44, "unit": "%"}, {"measurement": "growth at 0.01 µM", "setting": "[6]", "result": 94, "unit": "%"}, {"measurement": "growth at 10 µM", "setting": "[7]", "result": -50.4, "unit": "%"}, {"measurement": "Activity", "setting": "Albumin", "result": 72.27, "unit": "%"}, {"measurement": "growth at 0.1 µM", "setting": "[8]", "result": 96, "unit": "%"}, {"measurement": "growth at 100 µM", "setting": "[9]", "result": -85, "unit": "%"}, {"measurement": "GI50", "setting": "[10]; read-out: GI50", "result": 1410, "unit": "nM"}, {"measurement": "LC50", "setting": "[10]; read-out: LC50", "result": 6.92, "unit": "µM"}, {"measurement": "TGI", "setting": "[10]; read-out: TGI", "result": 3.13, "unit": "µM"}, {"measurement": "GI50", "setting": "[10]; read-out: pGI50 (converted)", "result": 1410, "unit": "nM"}, {"measurement": "LC50", "setting": "[10]; read-out: pLC50 (converted)", "result": 6.92, "unit": "µM"}, {"measurement": "TGI", "setting": "[10]; read-out: pTGI (converted)", "result": 3.16, "unit": "µM"}, {"measurement": "growth at 0.01 µM", "setting": "[11]", "result": 96, "unit": "%"}, {"measurement": "growth at 0.01 µM", "setting": "[12]", "result": 104, "unit": "%"}, {"measurement": "GI50", "setting": "[13]; read-out: GI50", "result": 1730, "unit": "nM"}, {"measurement": "LC50", "setting": "[13]; read-out: LC50", "result": 7.16, "unit": "µM"}, {"measurement": "TGI", "setting": "[13]; read-out: TGI", "result": 3.52, "unit": "µM"}, {"measurement": "GI50", "setting": "[13]; read-out: pGI50 (converted)", "result": 1740, "unit": "nM"}, {"measurement": "LC50", "setting": "[13]; read-out: pLC50 (converted)", "result": 7.08, "unit": "µM"}, {"measurement": "TGI", "setting": "[13]; read-out: pTGI (converted)", "result": 3.55, "unit": "µM"}, {"measurement": "growth at 10 µM", "setting": "[14]", "result": -84, "unit": "%"}, {"measurement": "growth at 1 µM", "setting": "[15]", "result": 89, "unit": "%"}, {"measurement": "growth at 0.01 µM", "setting": "[16]", "result": 99, "unit": "%"}, {"measurement": "growth at 10 µM", "setting": "SK-MEL-2", "result": -85, "unit": "%"}, {"measurement": "LC50", "setting": "[17]", "result": 6.4, "unit": "µM"}, {"measurement": "GI50", "setting": "[17]; read-out: GI50", "result": 1320, "unit": "nM"}, {"measurement": "TGI", "setting": "[17]; read-out: TGI", "result": 2910, "unit": "nM"}, {"measurement": "GI50", "setting": "[17]; read-out: pGI50 (converted)", "result": 1320, "unit": "nM"}, {"measurement": "CC50", "setting": "[17]; read-out: pLC50 (the source's name) (converted)", "result": 6.46, "unit": "µM"}, {"measurement": "TGI", "setting": "[17]; read-out: pTGI (converted)", "result": 2880, "unit": "nM"}, {"measurement": "growth at 0.01 µM", "setting": "SN12C", "result": 96, "unit": "%"}, {"measurement": "growth at 10 µM", "setting": "NCI-H226", "result": -19.3, "unit": "%"}, {"measurement": "growth at 1 µM", "setting": "ACHN", "result": 64, "unit": "%"}, {"measurement": "growth at 0.01 µM", "setting": "T47D", "result": 103, "unit": "%"}, {"measurement": "growth at 1 µM", "setting": "NCI-H522", "result": 109, "unit": "%"}, {"measurement": "growth at 100 µM", "setting": "786-0", "result": -71, "unit": "%"}]}]}
